Experimental data collected from several papers.
Each line is one published result; the experiments were not run side by side.
Target: 5-hydroxytryptamine receptor 1A (HTR1A, Homo sapiens, UniProt P08908)
Residues used in one study (P08908 1-422): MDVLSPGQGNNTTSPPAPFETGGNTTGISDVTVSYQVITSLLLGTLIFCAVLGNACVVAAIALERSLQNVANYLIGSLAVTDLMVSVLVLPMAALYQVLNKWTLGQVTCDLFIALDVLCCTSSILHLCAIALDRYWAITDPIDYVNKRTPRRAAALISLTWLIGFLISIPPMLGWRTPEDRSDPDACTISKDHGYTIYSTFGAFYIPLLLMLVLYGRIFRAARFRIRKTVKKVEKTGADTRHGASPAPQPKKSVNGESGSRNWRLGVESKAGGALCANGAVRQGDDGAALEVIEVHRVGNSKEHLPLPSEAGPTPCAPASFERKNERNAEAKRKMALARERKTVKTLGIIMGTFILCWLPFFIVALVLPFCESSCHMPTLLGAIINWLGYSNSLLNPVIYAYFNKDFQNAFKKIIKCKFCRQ

Compound	test	system	setting	quantity	value
CN(C)C(=O)N[C@H]1CC[C@H](CCN2CCN(c3cccc(Cl)c3Cl)CC2)CC1	cAMP, agonist, TR-FRET	CHO		Emax	95%
CC(C)N1CCC[C@H]1CNC(=O)c1cn(C2CCCC2)c(=O)c2c1c1ccccc1n2C	ligand displacement, radioligand		10 µM	inhibition	3%
CCN(CC)CCCC[C@H](NC(=O)[C@H](CC(C)C)NC(=O)[C@H](C)NC(=O)[C@H](Cc1ccccc1)NC(=O)c1ccc(C(C)(C)C)cc1)C(=O)N[C@@H](CO)C(=O)OC	ligand displacement, radioligand		10 µM	remaining binding	81.3%
CCNCCc1c[nH]c2ccc(OC)cc12	calcium signal, agonist			Emax	~70%
CNC(=O)Nc1ccc2c(c1)[C@]1(CC2)OC(=O)N(CC(=O)N(Cc2ccc(F)cc2)[C@@H](C)C(F)(F)F)C1=O	ligand displacement		10 µM	inhibition	4.17%
Clc1ccc2c(C3CCN(CCc4c[nH]c5ccccc45)CC3)c[nH]c2c1	ligand displacement, radioligand		10 µM	inhibition	99%
COCCc1ccc(-c2c(C)nc3c(N4CCOCC4)ccnn23)cn1	ligand displacement		10 µM	inhibition	22.9%
COCc1c(-c2cc3cc(C)cc(OC)c3s2)c2c(N)ncnn2c1CN1CCNC(=O)C1	ligand displacement, radioligand		10 µM	inhibition	8%
